Measurements taken from ChEMBL document CHEMBL1127665, “Synthesis and antibacterial activity of new quinolones containing a 7-[3-(1-amino-1-methylethyl)-1-pyrrolidinyl] moiety. Gram-positive agents with excellent oral activity and low side-effect potential” (J Med Chem, 1994).
Converted amounts (≈) assume the structure as drawn.

Experiments:
Staphylococcus aureus [1] = assay: Minimum inhibitory concentration against Staphylococcus aureus UC-76; type: functional
Summary of the method: (§1)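 Tested by microtitration against a panel of 10 Gram-positive and Gram-negative organisms. MIC is reported in μg/mL.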

Streptococcus pneumoniae = assay: Minimum inhibitory concentration tested against Streptococcus pneumoniae SV-1; type: functional; summary of the method: as §1
Klebsiella pneumoniae = assay: Minimum inhibitory concentration against Klebsiella pneumoniae MGH-2; type: functional; summary of the method: as §1
Enterococcus faecalis = assay: Minimum inhibitory concentration against Streptococcus faecalis MGH-2; type: functional; summary of the method: as §1
Mus musculus [2] = assay: In vivo antibacterial activity against Streptococcus pyogenes after following subcutaneous administration; type: functional; conditions: sc, read-out: PD50
Summary of the method: (§2)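 Acute lethal systemic infection in female Charles River CD-1 mice. Compound given orally or subcutaneously. Potency expressed as median protective dose (PD50, mg/kg), the dose preventing death in 50% of animals.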

Mus musculus [3] = assay: In vivo antibacterial activity against Streptococcus pyogenes after following oral administration; type: functional; conditions: read-out: PD50; summary of the method: as §2
Streptococcus pyogenes = assay: Minimum inhibitory concentration against Streptococcus pyogenes C203; type: functional; summary of the method: as §1
Escherichia coli = assay: Minimum inhibitory concentration against Escherichia coli Vogel; type: functional; summary of the method: as §1
Staphylococcus aureus [4] = assay: Minimum inhibitory concentration against Staphylococcus aureus H 228; type: functional; summary of the method: as §1
Pseudomonas aeruginosa = assay: Minimum inhibitory concentration against U1-18 cell line from Pseudomonas aeruginosa; type: functional; summary of the method: as §1
Providencia rettgeri = assay: Minimum inhibitory concentration against M1771 strain of Providencia rettgeri; type: functional; summary of the method: as §1
Enterobacter cloacae = assay: Minimum inhibitory concentration against Enterobacter cloacae MA 2646; type: functional
V79 = assay: Clonogenic cytotoxicity against Hamster V-79 cells; type: cell-based; conditions: Cricetulus griseus
Mus musculus [5] = assay: In vivo antibacterial activity against Escherichia coli after following subcutaneous administration; type: functional; conditions: sc, read-out: PD50; summary of the method: as §2
Mus musculus [6] = assay: In vivo antibacterial activity against Escherichia coli after following oral administration; type: functional; conditions: read-out: PD50; summary of the method: as §2
[7] = The no effect dose (NED) for phototoxicity in mouse; type: organism-based; conditions: in vivo, read-out: NED
Summary of the method: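 Female CD-1 mice were depilated and dosed orally, with five animals per dose plus controls. After each dose the mice were exposed to UVA for 3 h. This was repeated daily for 4 days. Any redness or erythema relative to control was scored positive. The value is the highest dose producing no effect, in mg/kg.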

| SMILES | MIC (Staphylococcus aureus [1]) [µg/mL] | MIC (Streptococcus pneumoniae) [µg/mL] | MIC (Klebsiella pneumoniae) [µg/mL] | MIC (Enterococcus faecalis) [µg/mL] | ED50 (Mus musculus [2]) [mg/kg] | ED50 (Mus musculus [3]) [mg/kg] | MIC (Streptococcus pyogenes) [µg/mL] | MIC (Escherichia coli) [µg/mL] | MIC (Staphylococcus aureus [4]) [µg/mL] | MIC (Pseudomonas aeruginosa) [µg/mL] | MIC (Providencia rettgeri) [µg/mL] | MIC (Enterobacter cloacae) [µg/mL] | IC50 (V79) [µg/mL] | ED50 (Mus musculus [5]) [mg/kg] | ED50 (Mus musculus [6]) [mg/kg] | NOAEL [7] [mg/kg] |
| --- | --- | --- | --- | --- | --- | --- | --- | --- | --- | --- | --- | --- | --- | --- | --- | --- |
| CC(C)(N)[C@H]1CCN(c2cc3c(cc2F)c(=O)c(C(=O)O)cn3C2CC2)C1.Cl | 0.1 | 0.2 | 0.8 | 0.4 | 13 | > 100 | 0.2 | 0.4 | 0.4 | 3.1 | 1.6 | 0.4 |  |  |  |  |
| COc1c(N2CC[C@H](C(C)(C)N)C2)c(F)cc2c(=O)c(C(=O)O)cn(C3CC3)c12.Cl | 0.013 | 0.025 | 0.4 | 0.05 | 3 | 29 | 0.025 | 0.2 | 0.05 | 3.1 | 0.8 | 0.2 | > 500 |  |  |  |
| CC(C)(N)[C@H]1CCN(c2nc3c(cc2F)c(=O)c(C(=O)O)cn3C2CC2)C1.Cl | 0.025 | 0.05 | 0.4 | 0.1 | 6 | 32 | 0.1 | 0.2 | 0.1 | 3.1 | 0.8 | 0.2 |  | 3 | 10 | 55 |
| NCC1CCN(c2nc3c(cc2F)c(=O)c(C(=O)O)cn3-c2ccc(F)cc2F)C1 (configuration not stated) | 0.013 (≈ 0.0311 µM) | 0.025 (≈ 0.0598 µM) | 0.1 (≈ 0.239 µM) | 0.025 (≈ 0.0598 µM) |  |  | 0.025 (≈ 0.0598 µM) | 0.05 (≈ 0.12 µM) | 0.05 (≈ 0.12 µM) | 0.4 (≈ 0.956 µM) | 0.2 (≈ 0.478 µM) | 0.05 (≈ 0.12 µM) |  |  |  |  |
| CC(C)(N)[C@@H]1CCN(c2cc3c(cc2F)c(=O)c(C(=O)O)cn3C2CC2)C1.Cl | 0.006 | 0.003 | 0.1 | 0.025 | 1 | 20 | 0.003 | 0.05 | 0.05 | 0.8 | 0.2 | 0.05 | 190 | 2 | 18 |  |
| NCC1CCN(c2c(F)cc3c(=O)c(C(=O)O)cn(C4CC4)c3c2Cl)C1 (configuration not stated) | 0.003 (≈ 0.0079 µM) | 0.003 (≈ 0.0079 µM) | 0.05 (≈ 0.132 µM) | 0.006 (≈ 0.0158 µM) | 0.2 | 5 | 0.003 (≈ 0.0079 µM) | 0.025 (≈ 0.0658 µM) | 0.003 (≈ 0.0079 µM) | 0.4 (≈ 1.05 µM) | 0.05 (≈ 0.132 µM) | 0.025 (≈ 0.0658 µM) |  | 1 | 33 |  |
| CC(C)(N)[C@@H]1CCN(c2c(F)cc3c(=O)c(C(=O)O)cn(C4CC4)c3c2Cl)C1.Cl | 0.003 | 0.003 | 0.1 | 0.013 | 0.1 | 2 | 0.003 | 0.05 | 0.006 | 0.8 | 0.2 | 0.05 | < 8 | 1 | 8 |  |
| COc1c(N2CC[C@@H](C(C)(C)N)C2)c(F)cc2c(=O)c(C(=O)O)cn(C3CC3)c12.Cl | 0.003 | 0.003 | 0.2 | 0.013 | 0.6 | 2 | 0.003 | 0.1 | 0.013 | 1.6 | 0.4 | 0.1 | 18 | 3 | 26 |  |
| COc1c(N2CCC(CN)C2)c(F)cc2c(=O)c(C(=O)O)cn(C3CC3)c12 (configuration not stated) | 0.003 (≈ 0.00799 µM) | 0.003 (≈ 0.00799 µM) | 0.1 (≈ 0.266 µM) | 0.013 (≈ 0.0346 µM) | 0.6 | 11 | 0.003 (≈ 0.00799 µM) | 0.05 (≈ 0.133 µM) | 0.025 (≈ 0.0666 µM) | 0.8 (≈ 2.13 µM) | 0.1 (≈ 0.266 µM) | 0.05 (≈ 0.133 µM) |  |  |  |  |
| CC(C)(N)[C@H]1CCN(c2c(F)cc3c(=O)c(C(=O)O)cn(C4CC4)c3c2Cl)C1.Cl | 0.013 | 0.013 | 0.2 | 0.05 | 4 | 13 | 0.025 | 0.1 | 0.025 | 1.6 | 0.4 | 0.1 |  | 4 | 27 |  |
| O=C(O)c1cn(C2CC2)c2cc(N3CCNCC3)c(F)cc2c1=O [CIPROFLOXACIN] | 0.2 (≈ 0.604 µM) | 1.6 (≈ 4.83 µM) | 0.05 (≈ 0.151 µM) | 0.8 (≈ 2.41 µM) | 19 | 180 | 0.8 (≈ 2.41 µM) |  | 3.1 (≈ 9.36 µM) | 0.4 (≈ 1.21 µM) | 0.1 (≈ 0.302 µM) |  |  | 0.3 | 1 | > 100 |
| CC(C)(N)[C@@H]1CCN(c2nc3c(cc2F)c(=O)c(C(=O)O)cn3-c2ccc(F)cc2F)C1.Cl | 0.025 | 0.05 | 0.4 | 0.1 |  |  | 0.05 | 0.2 | 0.05 | 3.1 | 0.8 | 0.2 |  |  |  |  |
| NCC1CCN(c2cc3c(cc2F)c(=O)c(C(=O)O)cn3C2CC2)C1 (configuration not stated) | 0.006 (≈ 0.0174 µM) | 0.013 (≈ 0.0376 µM) | 0.1 (≈ 0.29 µM) | 0.05 (≈ 0.145 µM) | 4 | > 100 | 0.013 (≈ 0.0376 µM) | 0.05 (≈ 0.145 µM) | 0.05 (≈ 0.145 µM) | 0.8 (≈ 2.32 µM) | 0.2 (≈ 0.579 µM) | 0.1 (≈ 0.29 µM) |  | 2 | > 100 |  |
| CC(C)(N)[C@H]1CCN(c2nc3c(cc2F)c(=O)c(C(=O)O)cn3-c2ccc(F)cc2F)C1.Cl | 0.1 | 0.4 | 0.8 | 0.4 |  |  | 0.4 | 0.4 | 0.4 | 3.1 | 1.6 | 0.4 |  |  |  |  |
| NCC1CCN(c2nc3c(cc2F)c(=O)c(C(=O)O)cn3C2CC2)C1 (configuration not stated) | 0.003 (≈ 0.00866 µM) | 0.1 (≈ 0.289 µM) | 0.1 (≈ 0.289 µM) | 0.025 (≈ 0.0722 µM) | 4 | 39 | 0.025 (≈ 0.0722 µM) | 0.05 (≈ 0.144 µM) | 0.1 (≈ 0.289 µM) | 0.2 (≈ 0.577 µM) | 0.4 (≈ 1.15 µM) | 0.1 (≈ 0.289 µM) | 42 (≈ 121 µM) | 1 | 17 |  |
